Bioassay records deposited in PubChem by several laboratories.
This is a sample that favours compounds with a hit; in the whole collection about 4% have one here.
TAAR1 agonist – agonists of human TAAR1; Q96RJ0; CHO RD-HGA16 TAAR1, Fluo-8 calcium fluorescence; vehicle wells 0%, saturating PEA agonist 100%; activation, % at 3 µM; hit rate 0.99% among 360,000; AID 624467;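 active = activation above the mean activation of all test compounds in the run plus 3 SD, cut at about 38% in these data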
Target sequence (Q96RJ0 whole entry, looked up): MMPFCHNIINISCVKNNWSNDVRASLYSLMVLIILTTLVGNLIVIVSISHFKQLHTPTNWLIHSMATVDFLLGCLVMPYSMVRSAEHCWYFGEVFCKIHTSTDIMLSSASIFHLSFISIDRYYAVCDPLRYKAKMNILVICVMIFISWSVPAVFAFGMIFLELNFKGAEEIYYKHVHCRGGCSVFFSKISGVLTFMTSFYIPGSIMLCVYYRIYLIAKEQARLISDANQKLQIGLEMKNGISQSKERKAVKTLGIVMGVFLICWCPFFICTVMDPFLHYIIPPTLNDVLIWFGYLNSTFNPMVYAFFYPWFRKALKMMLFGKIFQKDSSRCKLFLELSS
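Test system: RD-HGA16 (CHO) cells co-expressing Gα16 and hTAAR1; dosing: one-point dosing at 3 µM (nominal); timing: 17-24 h seeding, 75 min 37 °C dye, 30 min RT; signal: kinetic Fluo-8 calcium fluorescence; read-out basis: % activation relative to PEA EC100 response; controls: DMSO and PEA EC100; replicates: n 1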
OX1R antag-1 – blocks the human orexin 1 receptor | O43613 | OX1R-expressing cells, FRET antagonist read-out | inhibition, % at 6.6 µM | hit rate 1.8% among 330,000; in the data active = inhibition mostly above about 38%, no sharp cut-off; inactive = mostly below about 40%;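 note: 0% = agonist challenge alone and 100% = reference antagonist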
OX1R antag-2 – blocks the human orexin 1 receptor; O43613; CHO/OX1R cells, Fluo-8 calcium fluorescence, orexin A; inhibition, % at 5 µM; hit rate 0.43% among 330,000; AID 434989;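 active = inhibition above its plate's threshold, mean inhibition of all tested compounds on the plate plus 3 SD, cut at about 37% in these data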;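 note: 0% = orexin A challenge wells and 100% = SB-334867-A antagonist wells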
CHO parental Ca – counter-screen: ATP calcium response change in parental CHO cells | AID 463079 | parental CHO-K1, ATP-induced calcium, Fluo-8 fluorescence | hit rate 0.63% among 330,000 | inhibition, % at 5.6 µM;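 active = inhibition above that plate's mean sample inhibition plus 3 SD, cut at about 26% in these data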;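 note: 0% = ATP-challenged DMSO wells and 100% = DMSO wells without ATP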
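material = parental CHO cells | also added = ATP as calcium-mobilizing challenge | dosing = single point at 5.6 µM | detection = intracellular calcium via Fluo-8 no-wash fluorescent dye | read-out = % inhibition | benchmarks = low control ATP plus DMSO, high control DMSO only | repeats = one well per compound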
NTR1 agonist – activates human neurotensin receptor 1 | P30989 | AID 493036 | activation, % at 20 µM | NTR1-U2OS beta-arrestin-GFP spot imaging, agonist mode | hit rate 0.17% among 330,000;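 active = activation at or above 40% of the spot to cytoplasm intensity ratio, with at least 20 cells analyzed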;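 note: 0% = DMSO without peptide and 100% = 100 nM NTR1 peptide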
TAAR1 antagonist – human TAAR1 antagonism | Q96RJ0 | CHO RD-HGA16 TAAR1, Fluo-8 calcium fluorescence, antagonist | inhibition, % at 3 µM | hit rate 1.5% among 360,000 | AID 624466;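 active = inhibition above a per-plate cutoff, the mean inhibition of test compounds on that plate plus 3 SD, cut at about 49% in these data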;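 note: 0% = DMSO plus EC80 beta-PEA response and 100% = DMSO alone without agonist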
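Test system – hTAAR1-expressing CHO RD-HGA16 cells, Gα16-coupled · Also added – β-PEA at EC80 concentration, post-compound challenge · Compound – 3 µM, single point · Incubation – dye loading 75 min at 37 °C, then 30 min room temperature · Measured by – Fluo-8 intracellular calcium dye fluorescence, real-time kinetic reads · Benchmarks – vehicle and agonist controls · Replicates – singlicate, one well per test compound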
Numbers without * were called inactive; x = no result given.

SMILES	TAAR1 agonist	OX1R antag-1	OX1R antag-2	CHO parental Ca	NTR1 agonist	TAAR1 antagonist
Cc1nc([N+](=O)[O-])cn1-c1nc2ccccn2c1[N+](=O)[O-]	2	54*	-11	-3	-1	-4
Cc1cccc2cc(CN(CC3CCCO3)S(=O)(=O)c3ccccc3)c(=O)[nH]c12 (stereo not drawn)	10	7	-16	-26	-1	49*
C[C@@H]1NC(=O)c2cc([N+](=O)[O-])cc(I)c2OCC[C@@H](C(=O)NC(CC(=O)O)C(N)=O)NC(=O)[C@H](CC(N)=O)NC1=O (stereo partly drawn)	x	31	41	51*	-2	x
O=C(Nc1ccccc1)c1snc2c(=O)[nH]cnc12	1	74*	-25	-16	1	2
COc1ccc(CC(=O)Oc2ccc(C)cc2Br)cc1OC	-1	19	-1	2	3	11
CC(C)NC(=O)C1(C)CCN1C/C=C/c1ccccc1 (stereo not drawn)	0	x	x	x	x	0
C/C=C/C(=O)N(CC)c1ccccc1C	1	3	-5	0	1	-7
O=C(Oc1cccc(NC2=NS(=O)(=O)c3ccccc32)c1)c1cccnc1	23	12	-16	-6	1	49*
CC(=O)NC(=S)NNC(=O)CCc1ccccc1	3	9	-2	-7	1	-11
CNc1nc(NCCCN2CCCC2=O)c2sccc2n1	26	x	x	x	x	17
O=C1[C@@H](Oc2ccccc2)[C@@H](c2cnc3ccccc3c2)N1c1ccccc1	-1	41*	17	-10	2	11
CN1CCCCC(NC(=O)c2ccc(Cl)cc2Cl)C1=O (stereo not drawn)	0	x	x	x	x	-3
Cc1cccc(NC(=O)c2ccc(Cl)c(S(=O)(=O)N3CCc4ccccc43)c2)n1	2	35*	27	-14	6	16
O=C(CN(C1CC1)S(=O)(=O)c1ccc(S(=O)(=O)NC2CCCCC2)cc1)Nc1ccccc1	38*	x	x	x	x	38
CCOc1cc(/C=C2\C(=O)N(CCC#N)N=C2C)ccc1OCC(N)=O	9	7	-14	-10	0	19
CCOc1[nH]n(-c2ccc(Cl)cc2)c(=O)c1C=Nc1ccc(Cl)cc1	1	22	-7	38*	0	6
CCOC(=O)C1CCCN(S(=O)(=O)c2ccc(C)cc2)C1 (stereo not drawn)	4	15	-11	10	0	-3
c1ccc(Nc2nc3ccccc3n3cnnc23)cc1	-2	59*	5	-2	3	1
Cc1ccc(NC(=O)C2CCN(S(=O)(=O)c3cccs3)CC2)cc1	1	-3	-21	-4	-1	19
CC1CC(C)CN(C(=O)COC(=O)CNC(=O)C23CC4CC(CC(C4)C2)C3)C1 (stereo not drawn)	2	7	3	-1	-1	-21
COc1cccc(-c2cc(C(=O)Nc3ccncc3)c3ccccc3n2)c1	5	18	-23	-13	2	39
O=C(NCC1CCN(C(=O)C(=O)c2cc3ccccc3o2)CC1)c1cc(C(F)(F)F)cc(C(F)(F)F)c1	-2	x	x	x	x	-21
COc1ccc(NC(=O)CC2SC(=NCC3CCCO3)NC2=O)c([N+](=O)[O-])c1 (stereo not drawn)	3	50*	-21	-2	-1	-14
CCOc1ccc(NC(=O)Nc2nc(SCC)ns2)cc1	6	41	-5	37*	5	18
O=C(O)c1ccc(-c2nc(-c3ccccc3)cs2)cc1	0	13	-6	0	0	10
SMILES	TAAR1 agonist	OX1R antag-1	OX1R antag-2	CHO parental Ca	NTR1 agonist	TAAR1 antagonist
COc1cc(/C=C2\C(=O)N(CCC#N)N=C2C)ccc1OCC(=O)Nc1ccccc1	13	7	10	7	1	54*
NC(Cc1ccc(C(F)(F)F)cc1)c1csc(Nc2cc(NCc3ccco3)ncn2)n1 (stereo not drawn)	38*	x	x	x	x	29
Cc1ccc(NC(=O)CCN2C(=O)CSC2=O)c(C)c1	17	0	-9	2	0	8
O=C(CSc1ncc(-c2ccc(F)cc2)n1Cc1ccco1)Nc1ccc2c(c1)OCO2	21	43	29	38*	5	34
COC(=O)[C@]12C[C@H](CC(=O)NCc3cccc4ccccc34)C(=O)N(Cc3ccccc3)C1=C[C@H](C1CCCC1)O[C@@H]2C	0	x	x	x	x	-15
C[C@H](O)C#Cc1ccc2c(c1)O[C@@H](CN(C)Cc1ccc(-c3ccccc3)cc1)[C@H](C)CN([C@@H](C)CO)S2(=O)=O	6	x	x	x	x	51*
Cc1ccc(-n2nnc3c(SCC(=O)NCc4ccco4)ncnc32)cc1	3	16	-10	7	2	4
CC(=O)NC(c1ccccc1)c1nc(-c2cncnc2)cs1 (stereo not drawn)	0	x	x	x	x	-5
CCc1ccc(NC(=O)C2CCN(S(=O)(=O)c3ccc4c(c3)CC(C)N4C(C)=O)CC2)cc1 (stereo not drawn)	11	19	-15	36*	0	50*
COc1cc2c(cc1OC)C(C(=O)O)C(c1ccc3c(c1)OCO3)N(C)C2=O (stereo not drawn)	0	x	x	x	x	-8
COC(=O)c1cc2c(ccn2-c2ccc(F)cc2)n1CC(C)C	44*	27	-52	-34	9	-17
COc1ccc(C)cc1NC(=O)CCNS(=O)(=O)c1cccc2nonc12	2	71*	-21	-11	1	-1
Cc1ccc(Oc2nnc(-c3cccs3)c3ccccc23)cc1C	-1	6	-6	40*	5	-2
O=C(NCc1ccccc1)c1nc[nH]c1C(=O)NCc1ccccc1	9	19	-21	-20	4	-2
Cc1ccccc1NC(=O)c1ccc([N+](=O)[O-])o1	1	70*	-4	4	0	6
CN1C(=O)c2ccc(C(=O)Nc3ccccc3O)cc2C1=O	1	41*	-7	-1	1	12
O=C(Nc1cccc2ncccc12)c1ccc([N+](=O)[O-])o1	1	70*	0	4	-2	-12
